High-throughput results deposited in PubChem BioAssay by The Scripps Research Institute Molecular Screening Center.
This is a sample that favours compounds with a hit; in the whole collection about 3.2% have one here.
OX1R antag-1 = antagonists of human orexin 1 receptor (OX1R). Orexin/Hypocretin receptor type 1 (Homo sapiens), O43613. OX1R-expressing cells, FRET antagonist read-out. inhibition, % at 6.6 µM. 330,000 compounds, 1.8% hits. AID 485270, 2010; in the data active = inhibition mostly above about 38%, no sharp cut-off; inactive = mostly below about 40%;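 note: 0% = agonist challenge alone and 100% = reference antagonist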
TRPML3 agonist = human TRPML3 channel agonists, primary screen, cell-based, HEK293 TRPML3-YFP, Fluo-8 calcium fluorescence, 3 µM; Mucolipin-3 (Homo sapiens), Q8TDD5; 100% = the carbachol control signal; activation, % at 3 µM; 220,000 compounds, 0.29% hits;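 active = activation above its plate's cutoff, the mean activation of the plate's test wells plus 3 SD, cut at about 12% in these data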;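 note: 0% = DMSO only wells and 100% = carbachol wells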
Target sequence (Q8TDD5 whole entry, looked up): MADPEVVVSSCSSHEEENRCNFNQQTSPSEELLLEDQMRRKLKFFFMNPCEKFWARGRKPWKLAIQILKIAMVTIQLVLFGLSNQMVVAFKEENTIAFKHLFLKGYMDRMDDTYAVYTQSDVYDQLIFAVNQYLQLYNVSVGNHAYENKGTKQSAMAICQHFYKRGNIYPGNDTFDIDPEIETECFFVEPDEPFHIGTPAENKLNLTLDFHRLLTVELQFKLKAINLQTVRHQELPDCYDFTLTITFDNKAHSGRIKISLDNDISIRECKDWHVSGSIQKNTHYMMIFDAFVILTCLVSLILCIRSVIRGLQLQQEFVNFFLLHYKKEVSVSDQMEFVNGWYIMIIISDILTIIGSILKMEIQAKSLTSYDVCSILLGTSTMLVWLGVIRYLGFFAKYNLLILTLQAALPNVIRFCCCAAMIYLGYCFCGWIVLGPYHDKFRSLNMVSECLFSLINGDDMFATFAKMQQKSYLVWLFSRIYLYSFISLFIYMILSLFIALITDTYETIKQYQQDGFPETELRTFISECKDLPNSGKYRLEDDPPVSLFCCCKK
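Material: HEK293 cells stably carrying human TRPML3-YFP; compound dosing: single dose, 3 µM final nominal compound, 0.3% DMSO final; incubation: 1-h 37 °C dye load, 5-s basal, 120-s post-compound reads; technique: Fluo-8 intracellular calcium fluorescence, excitation 470-495 nm, emission 515-575 nm; read-out basis: percent activation from peak-to-basal fluorescence ratio, scaled between DMSO and carbachol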
OX1R antag-2 = OX1R (HCRTR1) antagonists, primary screen, fluorescence, CHO/OX1R cells, Fluo-8 calcium, orexin A. Orexin/Hypocretin receptor type 1 (Homo sapiens), O43613. Fluo-8 calcium fluorescence. inhibition, % at 5 µM. 330,000 compounds, 0.43% hits. AID 434989, 2010;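 active = inhibition above its plate's threshold, mean inhibition of all tested compounds on the plate plus 3 SD, cut at about 37% in these data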;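 note: 0% = orexin A challenge wells and 100% = SB-334867-A antagonist wells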
TRPN1 ag = zebrafish TRPN1 channel agonists, primary screen, cell-based, HEK293, calcium fluorescence. transient receptor potential cation channel N1 (TRPN1/NompC), Danio rerio. HEK293 zebrafish TRPN1-YFP, Fluo-8 calcium fluorescence; 100% = response to 87 µM carbachol. activation, % at 3 µM. 220,000 compounds, 0.18% hits;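 active = activation above its plate's cutoff, the mean activation of test wells on that plate plus 3 SD, cut at about 19% in these data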;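 note: 0% = DMSO alone and 100% = 87 µM carbachol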
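System: zebrafish TRPN1-YFP in HEK293 cells / Dosing: 3 µM single point / Timing: dye loading 1 h at 37 °C, then 30 min room temperature / Signal: Fluo-8 calcium fluorescence, excitation 470-495 nm, emission 515-575 nm / Read-out basis: percent activation from peak over basal fluorescence ratio, control-normalized / Control set: high carbachol 87 µM, low DMSO alone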
GPR7 antagonist = GPR7 receptor antagonists, primary screen, cell-based, fluorescence, single concentration. Neuropeptides B/W receptor type 1 (Homo sapiens), P48145. GPR7-expressing cells, fluorescence antagonist assay. inhibition, % at 4.4 µM. 290,000 compounds, 1.1% hits. AID 1861, 2009; in the data active = inhibition above about 16%, passing the limit was not always enough;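 note: cells stimulated with the agonist NPW; 0% = agonist with vehicle and 100% = vehicle without agonist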
CHO parental Ca = ATP-evoked calcium signal inhibitors, parental CHO, primary screen, counter-screen for OX1R antagonist project, cell-based, fluorescence, Fluo-8 calcium dye | AID 463079, 2010 | inhibition, % at 5.6 µM | 330,000 compounds, 0.63% hits | parental CHO-K1, ATP-induced calcium, Fluo-8 fluorescence;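 active = inhibition above that plate's mean sample inhibition plus 3 SD, cut at about 26% in these data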;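 note: 0% = ATP-challenged DMSO wells and 100% = DMSO wells without ATP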
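Measured by: calcium-sensitive Fluo-8 fluorescence / Test system: CHO parental line / Controls: ATP-challenged DMSO wells low, unchallenged DMSO wells high / Measure: % inhibition / Compound: single nominal dose of 5.6 µM per compound / Replicates: single well per compound, no replicates / Reagent: ATP as calcium-mobilizing challenge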
GPR7 antag cf = GPR7 receptor antagonists, confirmation, cell-based, fluorescence, single concentration. shares compounds with GPR7 antagonist. GPR7-expressing cells, calcium fluorescence antagonist mode. inhibition, % at 4.4 µM. 2,400 compounds, 52% hits; in the data active = inhibition above about 24%;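 note: stimulated with the GPR7 agonist NPW; 0% = agonist plus vehicle and 100% = vehicle alone without agonist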
MCHR1 antagonist = MCHR1 antagonists in cells, counter-screen for GPR7 antagonist project, cell-based, fluorescence, human; shares compounds with GPR7 antagonist; MCHR1-expressing cells, fluorescence antagonist assay; inhibition, % at 4.4 µM; 2,400 compounds, 62% hits; in the data active = inhibition above about 22%;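 note: 0% = vehicle with agonist and 100% = vehicle without agonist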
* = called active by the depositor; / = no result given.

SMILES	OX1R antag-1	TRPML3 agonist	OX1R antag-2	TRPN1 ag	GPR7 antagonist	CHO parental Ca	GPR7 antag cf	MCHR1 antagonist
O=C(CCC(=O)Nc1ccc(F)cc1)N/N=C/c1ccc(O)cc1O	13	0	-15	-1	2	-9	/	/
COc1ccc(NC(=O)c2ccccc2)c([N+](=O)[O-])c1	37	0	-13	0	-5	-9	/	/
CCCn1c(Oc2ccccc2)nc2c1c(=O)n(C)c(=O)n2C	2	/	-14	/	-8	-9	/	/
O=C(CSc1ccc(F)cc1)NCC1(N2CCOCC2)CCCCC1	23	/	-24	/	/	-2	/	/
O=S(=O)(c1ccc(OCC(O)CN2CCN(c3ccccc3)CC2)cc1)N1CCOCC1 (stereo unspecified)	22	1	8	3	25*	-17	5	12
O=C(Nc1ccccc1N1CCN(c2ccccc2)CC1)c1ccccc1	11	0	-35	0	22*	-28	22	45*
COc1ccc(S(=O)(=O)N(C)C)cc1NCC(=O)Nc1ccc(Br)c(C)c1	14	0	-3	-2	-5	-31	/	/
CC(=O)c1ccc(N2CCN(CC(O)COC(c3ccccc3)c3ccccc3)CC2)cc1 (stereo unspecified)	3	/	-25	/	27*	-17	35*	34*
CSc1nc(NNC=O)cc(Oc2ccc(NC(C)=O)cc2)n1	5	/	-7	/	-12	2	/	/
COc1ccc(Nc2sc(C(=O)c3ccc(Cl)cc3)c(N)c2C(=O)Nc2ccccc2OC)cc1	0	11	101*	12	71*	71*	93*	100*
CCCOc1ccc(C(=O)NNC(=S)NC(C)=O)cc1	15	-2	-10	-3	-9	-2	/	/
O=C(C1CCN(c2ncnc3c2sc2cccc(F)c23)CC1)N1CCCC1	55	0	-16	-1	-9	-14	/	/
COc1ccc2[nH]c3c(=O)n(CCCC(=O)NC4CCCCC4C)c(=S)[nH]c3c2c1 (stereo unspecified)	1	/	-1	/	22*	-23	-4	-2
Cc1ccccc1CC1(CO)CCCN(C(=O)c2cc(Cl)ccc2F)C1 (stereo unspecified)	15	2	-8	8	/	-16	/	7
CC(C(=O)O)c1ccc(C(=O)c2ccccc2)s1 (stereo unspecified)	18	/	-2	/	/	-7	/	/
Cc1ccc(N2C(=O)c3cccc4c([N+](=O)[O-])ccc(c34)C2=O)c2cccnc12	18	0	15	1	-9	-16	/	/
NS(=O)(=O)c1ccc(CCNC(=O)c2ccc(NS(=O)(=O)c3ccc4[nH]c(=O)[nH]c4c3)cc2)cc1	20	/	12	/	/	25	/	/
CCOc1ccc(CCNC(=O)CCc2nnc3ccc(N4CCOCC4)nn23)cc1OCC	8	/	8	/	30*	1	1	4
CC(C)C(=O)Nc1ccc(NC(=O)CCc2ccccc2)cn1	1	0	-5	-1	23*	-2	5	2
COc1ccc(CCNC(=O)CN(Cc2ccc(Cl)cc2)S(C)(=O)=O)cc1	/	/	/	/	25*	/	13	13
Cc1cccc(N2CCN(CC(=O)Nc3ccc(S(=O)(=O)N4CCOCC4)cc3)CC2)c1C	26	/	34	/	33*	55*	3	35*
COc1cccc(Oc2ccc(S(=O)(=O)N3CCCC3)cc2[N+](=O)[O-])c1	36	/	3	/	31*	11	-5	15
Brc1c(CSc2nnc(-c3ccco3)o2)nc2ccccn12	31	0	-10	0	24*	-24	10	-4
O=C(CCN1C(=O)COc2ccccc21)NCc1cccnc1	2	1	2	2	28*	-14	-4	21
O=C(CN1C(=O)COc2ccc(S(=O)(=O)N3CCCC3)cc21)NC1CCCCCCC1	-3	-1	-24	-1	27*	-12	-3	5
SMILES	OX1R antag-1	TRPML3 agonist	OX1R antag-2	TRPN1 ag	GPR7 antagonist	CHO parental Ca	GPR7 antag cf	MCHR1 antagonist
Cc1cc2[nH]c(=O)c(=O)[nH]c2cc1S(=O)(=O)N1CCN(c2ccccc2)CC1	1	/	-5	/	13	-5	/	/
COc1ccc(C2Nc3ccccc3C(=O)N2Cc2ccco2)cc1COc1ccccc1F (stereo unspecified)	41	0	0	-1	26*	5	25*	36*
CCN1CCc2c(sc(NC(=O)Nc3ccc(Cl)c(Cl)c3)c2C(N)=O)C1	24	84*	99*	195*	58*	94*	60*	81*
CC(NC(=O)c1cc(COc2ccccc2)on1)c1nccs1 (stereo unspecified)	9	/	-5	/	1	-12	/	/
COc1cccc(C2CC(c3ccc(Cl)cc3Cl)n3nc(N)nc3N2)c1 (stereo unspecified)	6	1	-14	7	27*	-17	11	1
CC1CCC(C(C)C)C(OCC(O)CN2CCCC(C)C2)C1 (stereo unspecified)	19	1	-33	0	32*	-4	39*	25*
COc1ccccc1C(=O)NCCNc1nc2cc(C)cc(C)c2cc1C#N	41	/	-11	/	11	-31	/	/
Cn1cc(C(c2ccccn2)c2cn(C)c3ccccc23)c2ccccc21	1	0	-26	1	26*	-32	41*	45*
COc1ccc(-c2c[n+]3c(n2-c2ccc(C)cc2)CCCCC3)cc1	22	1	-16	1	25*	1	47*	38*
COc1ccc(-n2c(C)cc(/C=C3\C(=N)N4N=C(CC(=O)N5CCOCC5)SC4=NC3=O)c2C)cc1	11	/	-17	/	32*	-16	-2	15
Cc1coc2cc3oc(=O)c(CCC(=O)NCCCN4CCOCC4)c(C)c3cc12	5	/	-14	/	43*	-11	-9	-4
CCCN1C(=O)/C(=C/c2ccc(C)s2)SC1=Nc1ccc(OC)cc1	19	1	-13	2	0	-3	/	/
COc1ccc(C(=O)NCc2nnc(SCC(=O)NCCc3ccccc3)o2)cc1	3	/	-14	/	24*	-8	-15	8
CCOC(=O)N1CCN(C(=O)CCNS(=O)(=O)c2ccc3c(c2)c(=O)n(C)c(=O)n3C)CC1	9	1	1	-1	-13	-12	/	/
